High-throughput results (PubChem)
SR-BI uptake up: SR-BI HDL lipid transfer activation | hit rate 0.096% among 320,000 | CHO ldlA[mSR-BI] cells, DiI-HDL uptake fluorescence, 3 h; 100 = double the neutral-control signal | activation, % at 12.5 µM;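 active means mean replicate activation of at least 60% and every replicate at or above 60%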;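 further: 0% = median plate neutral-control signal and 100% = twice that signal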
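Assay system: CHO ldlA[mSR-BI] cells, LDL receptor-null, SR-BI overexpressing; medium: Ham's F12 with 0.5% BSA, HEPES 25 mM, pH 7.4; also added: DiI-HDL 10 µg/mL; timing: 3 h uptake period with compound, 37 °C; signal: DiI fluorescence, bottom read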
CAL PDZ FP-1: inhibitors of human CAL PDZ peptide binding | Q9HD26 | purified CAL PDZ, TMR-peptide fluorescence polarization, 1 h | inhibition, % at 20 µM | hit rate 0.02% among 330,000 | AID 504414;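 active means highest replicate inhibition of at least 40%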;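 further: plate controls were DMSO neutral control wells for no effect and unlabeled competitor peptide control wells for full effect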
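System: purified tagged CAL PDZ domain construct (CerCALP). Schedule: 1 h incubation at room temperature before polarization reading. Medium: 25 mM sodium phosphate pH 7.4, 150 mM NaCl, TCEP, IgG, Thesit. Read-out: percent inhibition from loss of millipolarization. Measured by: FP readout, S and P plane fluorescence. Probe or stimulus: fluorescent TMR peptide probe.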
CAL PDZ FP-2: inhibitors of human CAL PDZ peptide binding | purified CAL PDZ, TMR-peptide fluorescence polarization, 1 h | inhibition, % at 24.9 µM | hit rate 0.92% among 300,000 | Q9HD26;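 active means mean inhibition of at least 30% with at least half of replicates also reaching 30%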;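 further: 0% = DMSO neutral control and 100% = excess unlabeled competitor peptide PRC23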
SR-BI DiI inh: mouse SR-BI HDL lipid transfer inhibition; Q61009; ldlA[mSR-BI] CHO cells, DiI-HDL uptake fluorescence, 3 h; inhibition, % at 12.5 µM; AID 488896; hit rate 0.96% among 320,000;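 active means mean replicate inhibition of at least 70% and a set share of replicates each scoring 70 or more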;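 further: 0% = median of neutral control wells and 100% = median of positive control wells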
Target sequence (Q61009 whole entry, looked up): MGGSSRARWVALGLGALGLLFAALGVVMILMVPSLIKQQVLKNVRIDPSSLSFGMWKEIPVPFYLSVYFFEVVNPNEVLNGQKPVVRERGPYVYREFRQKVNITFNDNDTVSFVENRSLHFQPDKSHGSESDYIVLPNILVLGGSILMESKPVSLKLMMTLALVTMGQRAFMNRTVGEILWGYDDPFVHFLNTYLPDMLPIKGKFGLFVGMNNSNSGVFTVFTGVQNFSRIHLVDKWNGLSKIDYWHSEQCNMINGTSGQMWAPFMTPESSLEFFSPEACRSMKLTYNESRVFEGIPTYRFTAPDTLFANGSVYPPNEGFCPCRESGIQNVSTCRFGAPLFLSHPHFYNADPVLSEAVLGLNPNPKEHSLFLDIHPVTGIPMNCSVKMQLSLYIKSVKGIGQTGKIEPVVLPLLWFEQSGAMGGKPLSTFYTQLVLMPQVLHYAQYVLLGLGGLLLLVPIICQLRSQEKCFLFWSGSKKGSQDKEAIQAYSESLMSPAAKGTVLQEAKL
ARNT-TACC3 inh: disruptors of human ARNT/TACC3 interaction. AlphaScreen His-ARNT PAS-B/GST-TACC3 binding, luminescence; TACC3 fragment carries E629A point mutation. inhibition, % at 9.99 µM. hit rate 0.66% among 390,000. AID 623870;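 active means mean inhibition of replicates at least 50% and at least half of replicates each reaching 50%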;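 further: 0% = complete ARNT plus TACC3 wells and 100% = ARNT alone without TACC3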
miR122 inh: miR-122 inhibition in Huh7 cells; hit rate 0.3% among 340,000; Huh7 miR-122 Renilla luciferase sensor, 48 h; neutral wells = 0, positive control = 100; activation (reporter increase), % at 12.5 µM;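 active means mean replicate activation score at least 90 and every replicate individually at or above 90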;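 further: higher luciferase means less miR-122 activity so hits act as miR-122 inhibitors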
ARNT Alpha ctr: counter-screen for ARNT/TACC3 inhibitors: AlphaScreen artifacts. shares compounds with ARNT-TACC3 inh. His-ARNT PASB-GST AlphaScreen artifact counter-screen, luminescence. AC50, µM (series often up to 68 µM), for inactives: at the top dose activity change, negative = signal decrease. hit rate 50% among 1,200;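 active means every separate test run was called active for a drop in luminescence, with AC50 within twice the top valid dose, actives reach about 71 µM in these data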
Active calls of the source: *; nt = no result shown; [ ] = remark or other dose. Hits are enriched below; roughly 2.1% of the tested compounds scored in any of these assays.

SMILES | SR-BI uptake up | CAL PDZ FP-1 | CAL PDZ FP-2 | SR-BI DiI inh | ARNT-TACC3 inh | miR122 inh | ARNT Alpha ctr
Cc1cc(C)c2nc(C)cc(N/N=C/c3ccc(O)cc3)c2c1 | 3.5 | 15.5 | 11.6 | -3.5 | 54.7* | nt | 32µM*
CC(C)NC(=O)NCC[C@H]1CC[C@H](NC(=O)Nc2ccccc2)[C@H](CO)O1 | nt | nt | nt | nt | 4.4 | -10.2[16.7 µM] | nt
N#Cc1ccc(C(=O)Nc2nnc(-c3ccco3)o2)cc1 | 20.5 | 0.1 | -12.1 | -20.6 | 39.6* | nt | -38.0%
Cc1ccc(Nc2c(-c3ccccn3)nc3cccc(C)n23)cc1 | nt | 0.4 | -18.4 | nt | 55.6* | 17.4 | 19.8µM*
c1ccc(-c2cnc(-c3ccccn3)nn2)cc1 | -26.5 | -0.8 | -1.0 | 26.5 | 64.5* | -2.9 | 32.2µM*
COc1cc(OC)c(C(=O)Nc2ccc3ccccc3c2)cc1OC | -25.8 | 0.8 | nt | 25.8 | -2.9 | 3.1 | nt
O=C(NCCN1CCOCC1)c1cc(-c2ccccc2)on1 | 25.8 | -2.8 | -5.4 | -25.8 | -2.1 | nt | 2.4%[38 µM]
O=C(c1ccccc1)N1CC[C@@H]2[C@@H](CO)Nc3ccc(C#Cc4cccc(F)c4)cc3[C@@H]21 | nt | nt | nt | nt | 0.1 | 3.3[16.7 µM] | nt
CCOc1ccc(/C=C2/Sc3ccc(C(=O)NCC4CCCO4)cc3N(C)C2=O)cc1OC (stereo not drawn) | -53.3 | -0.9 | -3.7 | 53.3 | 6.8 | -19.4 | nt
C[C@H](Nc1nc(-c2ccccn2)nnc1-c1ccccc1)C1CCCCC1 | nt | nt | nt | nt | nt | nt | 2.56µM*
O=C(Cc1ccccn1)NCC[C@H]1CC[C@@H](NC(=O)CN2CCOCC2)[C@H](CO)O1 | nt | nt | nt | nt | -10.2 | nt | nt
O=C(Nc1ccccc1)N[C@@H]1CC[C@H](CCNS(=O)(=O)c2cccc(F)c2)O[C@H]1CO | nt | nt | nt | nt | -7.5 | nt | nt
COc1ccc(C(=O)NCC(=O)OCc2ccc(Cl)cc2Cl)cc1OC | 7.8 | 0.1 | nt | -7.8 | 0.1 | 2.8 | nt
CC(O)(C(=O)c1ccccc1)c1ccccc1 (stereo not drawn) | nt | nt | nt | nt | nt | -0.2 | nt
CCOc1cc(C(=O)NC2CC(C)(C)NC(C)(C)C2)cc(OCC)c1OCC | 7.0 | -0.2 | nt | -7.0 | 53.0* | 4.1 | -2.4%
N#C[C@@H]1[C@@H](c2ccc(-c3ccc(F)cc3)cc2)[C@H](CO)N1c1nc(-c2ccccc2)cs1 | nt | nt | nt | nt | 56.2* | nt | 58µM*
O=C(C[C@@H]1CC[C@H]2[C@@H](COC[C@H](O)CN2Cc2ccccc2F)O1)NC1CCC1 | nt | nt | nt | nt | 30.8 | 6.6[16.7 µM] | nt
CCSC1=C(C#N)C2(CCCCC2)C(C#N)C(=O)N1 (stereo not drawn) | 0.0 | -1.0 | -2.0 | 0.0 | 0.1 | -1.9 | nt
CN(C)C(=O)CSc1cccc2cccnc12 | 17.9 | -0.3 | -2.1 | -17.9 | 60.4* | -7.8 | 15µM*
C[C@H](CO)N1C[C@H](C)[C@H](CN(C)C(=O)c2ccccn2)Oc2cc(C#CC3CC3)ccc2S1(=O)=O | nt | nt | nt | nt | -3.9 | 1.6[16.7 µM] | nt
Cc1c(NC(=O)c2cc(-c3ccccc3)on2)c(=O)n(-c2ccccc2)n1C | -1.4 | -2.0 | -0.8 | 1.4 | 25.1 | 1.0 | nt
CC1(c2ccccc2)NC(=O)N(CC(=O)Nc2nc(-c3ccccn3)cs2)C1=O (stereo not drawn) | 0.2 | -1.3 | -1.0 | -0.2 | 60.8* | nt | 56.2µM*
Cc1ccc(C(=O)N/C(=C\c2cn(S(=O)(=O)N(C)C)c3ccccc23)C(=O)NCCCn2ccnc2)cc1 | 12.7 | -1.6 | -10.8 | -12.7 | 7.8 | 34.5 | nt
C[C@@H](Nc1nc(-c2ccccn2)nnc1-c1ccccc1)C1CCCCC1 | nt | nt | nt | nt | nt | nt | 4.26µM*
CC(=O)NC1C(=O)N(CCN2CCOCC2)c2ccc(Cl)cc21 (stereo not drawn) | 5.6 | 25.2 | 10.7 | -5.6 | -32.1 | nt | nt
SMILES | SR-BI uptake up | CAL PDZ FP-1 | CAL PDZ FP-2 | SR-BI DiI inh | ARNT-TACC3 inh | miR122 inh | ARNT Alpha ctr
CCCC#Cc1ccc2c(c1)O[C@@H](CN(C)C(=O)NC(C)C)[C@@H](C)CN([C@H](C)CO)S2(=O)=O | nt | nt | nt | nt | 17.7 | 15.6[16.7 µM] | nt
Cc1ccc(C2(C)NC(=O)N(CC(=O)Nc3nc(-c4ccccn4)cs3)C2=O)cc1 (stereo not drawn) | -24.9 | -2.7 | -9.0 | 24.9 | 53.5* | 9.4 | 32.8µM*
Cc1cc(NC(c2ccc(Cl)cc2)c2ccc3cccnc3c2O)no1 (stereo not drawn) | -49.0 | -0.9 | -2.4 | 49.0 | 55.1* | 3.1 | 9.99µM*
C[C@@H]1CN([C@H](C)CO)S(=O)(=O)c2ccc(C#CCN(C)C)cc2O[C@H]1CN(C)Cc1ccccc1 | nt | nt | nt | nt | 9.5 | -4.1[16.7 µM] | nt
Nc1ccccc1C(=O)N=Nc1[nH]c(N)c2ccccc12 | 28.6 | -2.2 | -7.4 | -28.6 | 61.6* | nt | 55.7µM*
c1ccc(-c2nnc(-c3ccccn3)nc2NCC2CCCCC2)cc1 | nt | nt | nt | nt | nt | nt | 3.1µM*
C[C@H]1CCCCO[C@H](CN(C)C(=O)Nc2ccc(C(F)(F)F)cc2)[C@@H](C)CN([C@@H](C)CO)C(=O)c2cc(NC(=O)Nc3ccc4c(c3)OCO4)ccc2O1 | nt | nt | nt | nt | 17.3 | -3.2[16.7 µM] | nt
O=C(CCCN1C(=O)/C(=C/c2cccs2)SC1=S)NNC(=O)c1ccncc1 | 13.6 | -1.6 | 1.4 | -13.6 | -1.9 | nt | nt
c1ccc(-c2cnc(Nc3nc(-c4ccccn4)nnc3-c3ccccc3)s2)cc1 | nt | nt | nt | nt | nt | nt | 2.59µM*
CCN(CC)S(=O)(=O)c1cccc(C(=O)N/N=C(\C)c2cccs2)c1 | 7.2 | -0.2 | nt | -7.2 | 12.5 | 0.3 | nt
CN(C)S(=O)(=O)N1CCN(S(=O)(=O)c2ccc(F)cc2)CC1 | 21.4 | -1.9 | 10.4 | -21.4 | 50.7* | 15.9 | -0.1%
C[C@H]1CCCCO[C@H](CN(C)C(=O)c2ccccc2)[C@@H](C)CN([C@@H](C)CO)C(=O)c2cc(NC(=O)Nc3ccc(C(F)(F)F)cc3)ccc2O1 | nt | nt | nt | nt | -18.0 | -3.1[16.7 µM] | nt
